Source: ChEMBL document CHEMBL1147636, “Fluorescence-labeled sphingosines as substrates of sphingosine kinases 1 and 2” (Bioorg Med Chem Lett, 2004)

Columns and labels:
[1] = molecular target: Sphingosine kinase 1 (Homo sapiens) (UniProt Q9NYA1); test: Rate of phosphorylation of labeled sphingosine derivative by human SPHK-1 expressed in HEK293 cells relative to rate of D-sphingosine; format: functional, cell-based
In short: (§1)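 Enzyme source was the cytoplasmic fraction of HEK-293 cells overexpressing human SPHK-1 or -2. Incubation was at 30 °C for time points up to 2 h. Lipids were extracted, separated by TLC and quantified by phosphorimaging, and rates were expressed relative to sphingosine.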

[2] = molecular target: T1, Sphingosine kinase 2 (Homo sapiens) (UniProt Q9NRA0); test: Rate of phosphorylation of labeled sphingosine derivative by human SPHK-2 expressed in HEK293 cells relative to rate of D-sphingosine; format: functional, cell-based; in short: as §1
T1 sequence (whole entry): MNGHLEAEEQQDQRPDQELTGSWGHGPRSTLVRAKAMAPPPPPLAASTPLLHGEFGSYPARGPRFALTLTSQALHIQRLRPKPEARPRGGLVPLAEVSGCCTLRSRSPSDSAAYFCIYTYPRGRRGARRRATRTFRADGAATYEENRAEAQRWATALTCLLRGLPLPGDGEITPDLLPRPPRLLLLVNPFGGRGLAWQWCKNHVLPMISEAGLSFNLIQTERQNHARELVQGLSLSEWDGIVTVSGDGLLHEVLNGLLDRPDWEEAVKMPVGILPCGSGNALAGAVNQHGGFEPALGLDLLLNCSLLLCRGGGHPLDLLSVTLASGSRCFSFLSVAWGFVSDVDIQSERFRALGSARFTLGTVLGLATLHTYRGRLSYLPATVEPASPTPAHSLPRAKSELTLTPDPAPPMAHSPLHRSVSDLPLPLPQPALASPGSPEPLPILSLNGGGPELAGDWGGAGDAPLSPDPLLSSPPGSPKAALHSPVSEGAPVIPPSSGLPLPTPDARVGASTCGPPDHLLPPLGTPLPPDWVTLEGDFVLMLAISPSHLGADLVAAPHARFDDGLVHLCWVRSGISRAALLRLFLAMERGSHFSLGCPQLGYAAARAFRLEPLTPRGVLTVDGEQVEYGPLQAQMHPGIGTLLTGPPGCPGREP

Sequence of Sphingosine kinase 1 (Homo sapiens) (Q9NYA1 whole entry): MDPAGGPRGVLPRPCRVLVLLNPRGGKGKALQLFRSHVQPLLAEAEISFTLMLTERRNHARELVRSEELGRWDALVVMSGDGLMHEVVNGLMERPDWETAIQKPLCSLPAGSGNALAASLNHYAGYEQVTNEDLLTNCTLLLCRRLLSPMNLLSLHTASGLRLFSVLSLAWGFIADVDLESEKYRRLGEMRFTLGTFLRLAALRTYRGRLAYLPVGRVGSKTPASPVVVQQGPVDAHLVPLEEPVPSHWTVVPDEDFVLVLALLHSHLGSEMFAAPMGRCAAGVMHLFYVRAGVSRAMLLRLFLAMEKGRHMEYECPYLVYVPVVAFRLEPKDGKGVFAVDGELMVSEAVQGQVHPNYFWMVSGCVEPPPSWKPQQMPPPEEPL

Row | SMILES | Rate [1] | Rate [2]
1 | NC(CO)[C@H](O)/C=C/CCCCCCCCCCNc1ccc([N+](=O)[O-])c2nonc12 (single isomer, unassigned) | 0.5 | 0.48
2 | N[C@@H](CO)[C@H](O)/C=C/CCCOC(=O)CCCc1ccc2ccc3cccc4ccc1c2c34 | 0.048 | 0.14
3 | CN(C)c1ccc(S(=O)(=O)NCCCCCCCCCC/C=C/C(O)C(N)CO)c2ccccc12 (single isomer, unassigned) | 0.063 | 0.026
4 | N[C@@H](CO)[C@H](O)/C=C/CCCOC(=O)CCCCCCCCCc1ccc2ccc3cccc4ccc1c2c34 | 0.024 | 0.065
5 | N[C@@H](CO)[C@H](O)/C=C/CCCCCCCCCCOC(=O)c1ccc2ccc3cccc4ccc1c2c34 | 0.83 | 1.25
6 | N[C@@H](CO)[C@H](O)/C=C/CCCOC(=O)CCCCCc1ccc2ccc3cccc4ccc1c2c34 | 0.078 | 0.83
7 | NC(CO)[C@H](O)/C=C/CCCCCCCCCCNS(=O)(=O)c1ccc2ccc3cccc4ccc1c2c34 (some centres undefined) | 0.051 | 0.83
